This is an account of results in ChEMBL document CHEMBL1139372, “Docking studies on a new human immunodeficiency virus integrase-Mg-DNA complex: phenyl ring exploration and synthesis of 1H-benzylindole derivatives through fluorine substitutions” (J Med Chem, 2009).

For data set [1], the system named is Human immunodeficiency virus 1. Kind of data set: Antiviral activity against HIV1 3B infected in human MT4 cells assessed as inhibition of virus-induced cytopathic effect by MTT assay. The data set is classed as functional, organism-based. Particulars: Human immunodeficiency virus 1, 3B. The method, boiled down:
(§1)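 Human lymphocyte MT-4 cultures infected with HIV-1; HIV-induced cytopathic effect read by MTT assay; EC50 is the concentration reducing cytopathic effect by 50%; average ± SD; SI is CC50/EC50.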
On the technique in general: Damage to the host cells serves as the signal in cytopathic effect assays.

The nature of data set [2]: Selectivity index, ratio of CC50 for human MT4 cells to EC50 for HIV1 3B. Type of data set: toxicity, cell-based. Particulars: read-out: Ratio CC50/EC50. The procedure, abridged: as §1
For data set [3], the target named is T1, Human immunodeficiency virus type 1 integrase (Human immunodeficiency virus 1, UniProt Q7ZJM1). Kind of data set: Inhibition of HIV1 integrase activity by ELISA. The method, boiled down: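 In vitro overall integrase reaction measured by enzyme-linked immunosorbent assay; IC50 is the concentration giving 50% inhibition of overall integrase activity; average ± SD.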
T1 sequence (Q7ZJM1 whole entry): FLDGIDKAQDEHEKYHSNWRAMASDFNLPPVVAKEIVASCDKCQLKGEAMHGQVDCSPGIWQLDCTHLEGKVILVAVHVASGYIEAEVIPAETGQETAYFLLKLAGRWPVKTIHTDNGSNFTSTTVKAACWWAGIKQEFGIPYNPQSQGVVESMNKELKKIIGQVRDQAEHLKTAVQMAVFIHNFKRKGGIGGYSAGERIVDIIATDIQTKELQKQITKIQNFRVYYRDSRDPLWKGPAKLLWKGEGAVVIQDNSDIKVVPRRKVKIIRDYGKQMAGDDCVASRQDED

The target of data set [4] is T1, Human immunodeficiency virus type 1 integrase. Kind of data set: Inhibition of HIV1 integrase strand transfer activity by ELISA. The method, boiled down:
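Strand transfer step of integration measured in vitro by enzyme-linked immunosorbent assay; IC50 is the concentration giving 50% inhibition of strand transfer; average ± SD.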
In general terms: In an ELISA, binding on a coated surface is turned into a signal by an enzyme label.

Data set [5] in a line: Cytotoxicity against human MT4 cells by MTT assay. The data set is classed as cell-based. The procedure, abridged:
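Uninfected MT-4 cells; viability read by MTT assay; CC50 is the concentration reducing viability by 50%; average ± SD; SI is CC50/EC50.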
A general note: Tetrazolium assays rely on reduction of a dye to a coloured formazan, in cell work by metabolically active cells.

In general, EC50 refers to the midpoint of the concentration-response curve. In the case of `COc1cccc2c1c(C(=O)/C=C(\O)C(=O)O)cn2Cc1ccc(F)cc1`, the EC50 in data set [1] stood at 590 nM. For the same compound, in data set [2], the selectivity ratio came to 70.
Usually IC50 stands for the concentration needed to halve the response being measured. Read a low IC50 as inhibition by little substance. A word on the CC50: it is the concentration at which the toxic effect on the cells reaches its halfway point. A lower CC50 goes with greater toxicity to the cells. Turning to `COc1cccc2c1c(C(=O)/C=C(\O)C(=O)O)cn2Cc1c(F)cccc1F`, the IC50 in data set [3] amounted to 130 nM; in data set [4] it was 80 nM. In data set [1], the EC50 stood at 410 nM. This compound also yielded a CC50 in data set [5] of 44300 nM. Moreover, the selectivity ratio in data set [2] came out at 108.
The like results for `COc1cccc2c1c(C(=O)/C=C(\O)C(=O)O)cn2Cc1cccc(F)c1F` were, in that order, 10 nM, 120 nM, 260 nM, 17500 nM and greater than 68.7.
The like results for `COc1cccc2c1c(C(=O)/C=C(\O)C(=O)O)cn2Cc1ccc(F)c(F)c1` were, in that order, 420 nM, 600 nM, 2800 nM, 71000 nM and 25.
Taken in the same sequence, the figures for `CCOC(=O)/C(O)=C/C(=O)c1cn(Cc2cccc(F)c2)c2cccc(OC)c12` were 300 nM, 2260 nM, 2210 nM, 63200 nM and 28.5.
`CCOC(=O)/C(O)=C/C(=O)c1cn(Cc2ccc(F)c(F)c2)c2cccc(OC)c12`: the figures for the IC50 in data set [3] and in data set [4] were 26500 nM and 1560 nM, respectively. Also, the EC50 in data set [1] turned out to be 80100 nM. This compound also registered a CC50 in data set [5] of 125000 nM. Besides, the selectivity ratio in data set [2] was greater than 2.
Turning to `CCOC(=O)/C(O)=C/C(=O)c1cn(Cc2cc(F)cc(F)c2)c2cccc(OC)c12`, the values for the IC50 in data set [3] and in data set [4] were 1520 nM and 2740 nM, respectively. Further, the EC50 in data set [1] turned out to be 5940 nM. In addition, in data set [5], the CC50 was 34700 nM. For the same compound, the selectivity ratio in data set [2] is greater than 5.8.
The like results for `CCOC(=O)/C(O)=C/C(=O)c1cn(Cc2ccc(F)c(F)c2F)c2cccc(OC)c12` were, in that order, 3010 nM, 1150 nM, 3150 nM, 42700 nM and greater than 13.
Taken in the same sequence, the figures for `CCOC(=O)/C(O)=C/C(=O)c1cn(Cc2cc(F)ccc2F)c2cccc(OC)c12` were 1410 nM, 400 nM, 3150 nM, 41200 nM and 13.1.
The like results for `CCOC(=O)/C(O)=C/C(=O)c1cn(Cc2c(F)cccc2F)c2cccc(OC)c12` were, in that order, 360 nM, 70 nM, 2040 nM, 63400 nM and greater than 31.1.
Consider `CCOC(=O)/C(O)=C/C(=O)c1cn(Cc2ccccc2F)c2cccc(OC)c12`, for which the half-maximal inhibitory concentration (IC50) in data set [3] is 380 nM; in data set [4] it was 720 nM. The EC50 in data set [1] is 1400 nM. Moreover, in data set [5], the CC50 came to 63300 nM. Moreover, the selectivity ratio in data set [2] was determined as 45.3.
The like results for `CCOC(=O)/C(O)=C/C(=O)c1cn(Cc2ccc(F)cc2F)c2cccc(OC)c12` were, in that order, 110 nM, 670 nM, 1950 nM, 65500 nM and 33.7.
Take `CCOC(=O)/C(O)=C/C(=O)c1cn(Cc2cc(F)c(F)c(F)c2)c2cccc(OC)c12`: the IC50 turned out to be 2000 nM in data set [3] and 1410 nM in data set [4]. The EC50 in data set [1] turned out to be 3960 nM. This compound also had a CC50 in data set [5] of 33400 nM. Further, the selectivity ratio in data set [2] worked out at 8.4.
As for `COc1cccc2c1c(C(=O)/C=C(\O)C(=O)O)cn2Cc1ccccc1F`, the IC50 in data set [3] is 70 nM; in data set [4], 40 nM. The concentration for a half-maximal effect (EC50) in data set [1] came out at 310 nM. For the same compound, in data set [5], the CC50 is 70500 nM. In data set [2], the selectivity ratio came out at 228.
Taken in the same sequence, the figures for `COc1cccc2c1c(C(=O)/C=C(\O)C(=O)O)cn2Cc1cc(F)c(F)c(F)c1` were 60 nM, 100 nM, 2210 nM, 23300 nM and 10.5.
The like results for `CCOC(=O)/C(O)=C/C(=O)c1cn(Cc2c(F)ccc(F)c2F)c2cccc(OC)c12` were, in that order, 170 nM, 820 nM, 4840 nM, 40500 nM and 8.4.
The like results for `COc1cccc2c1c(C(=O)/C=C(\O)C(=O)O)cn2Cc1cc(F)ccc1F` were, in that order, 50 nM, 20 nM, 410 nM, 46200 nM and 113.
Turning to `CCOC(=O)/C(O)=C/C(=O)c1cn(Cc2cccc(F)c2F)c2cccc(OC)c12`, the IC50 was 5 nM in data set [3] and 12 nM in data set [4]. For the same compound, the EC50 in data set [1] amounted to 1900 nM. The same compound came in with a CC50 in data set [5] of 21100 nM. For the same compound, the selectivity ratio in data set [2] was determined as 11.1.
As to `COc1cccc2c1c(C(=O)/C=C(\O)C(=O)O)cn2Cc1ccc(F)c(F)c1F`, the IC50 came to 140 nM in data set [3] and 280 nM in data set [4]. Moreover, the EC50 in data set [1] is 1150 nM. The compound further registered a CC50 in data set [5] of 22800 nM. For the same compound, the selectivity ratio in data set [2] was determined as 19.9.
The like results for `COc1cccc2c1c(C(=O)/C=C(\O)C(=O)O)cn2Cc1ccc(F)cc1F` were, in that order, 10 nM, 20 nM, 410 nM, 20800 nM and 50.7.
Taken in the same sequence, the figures for `COc1cccc2c1c(C(=O)/C=C(\O)C(=O)O)cn2Cc1cc(F)cc(F)c1` were 440 nM, 240 nM, 2780 nM, 29500 nM and 10.6.
As for `COc1cccc2c1c(C(=O)/C=C(\O)C(=O)O)cn2Cc1cccc(F)c1`, the IC50 in data set [3] and in data set [4] was 30 nM throughout. Besides, in data set [1], the EC50 is 380 nM. For the same compound, the CC50 in data set [5] came to 65800 nM. Also, the selectivity ratio in data set [2] is 175.
In the case of `COc1cccc2c1c(C(=O)/C=C(\O)C(=O)O)cn2Cc1c(F)ccc(F)c1F`, the IC50 in data set [3] was determined as 130 nM; in data set [4], 160 nM. Moreover, the EC50 in data set [1] amounted to 650 nM. In data set [5], this compound displayed a CC50 of 49400 nM. Besides, the selectivity ratio in data set [2] is 75.5.
